The record followed here is ChEMBL document CHEMBL1127424, “7-azetidinylquinolones as antibacterial agents. 2. Synthesis and biological activity of 7-(2,3-disubstituted-1-azetidinyl)-4-oxoquinoline- and -1,8-naphthyridine-3-carboxylic acids. Properties and structure-activity relationships of quinolones with an azetidine moiety” (J Med Chem, 1994).

Converted amounts (≈) assume the structure as drawn.

Series [1] concerns Bacillus subtilis. Kind of series: In vitro minimum inhibitory concentration for Bacillus subtilis ATCC 6633. The series is classed as functional. A digest of the protocol: (§1)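 Serial 2-fold agar dilution in Mueller Hinton medium, run alongside a reference quinolone. Inoculum adjusted to 10⁸ cfu/mL; compound range 0.007–16 μg/mL.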
Series [2] deals with Staphylococcus aureus. The series can be described thus: In vitro minimum inhibitory concentration for Staphylococcus aureus ATCC 25178. Format: functional. The gist of the method:
as §1

The nature of series [3]: HPLC capacity factor (k'). The series is classed as ADME. A digest of the protocol:
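Ion-pair reversed-phase HPLC on ODS-2 (10 μm) at 45 °C. Mobile phase: 10 mM sodium heptanesulfonate plus 50 mM KH2PO4 (pH 3.5)–methanol 45:55, 1 mL/min. Samples at 100 μg/mL in DMF, injected in duplicate, UV 280 nm. k' = (tR − t0)/t0.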

Series [4] has as its system Staphylococcus epidermidis. The series can be described thus: In vitro minimum inhibitory concentration for Staphylococcus epidermidis ATCC 155-1. The series is classed as functional. The gist of the method:
as §1

For series [5], the system named is Pseudomonas aeruginosa. Kind of series: In vitro minimum inhibitory concentration for Pseudomonas aeruginosa ATCC 10145. The series is classed as functional. The gist of the method:
as §1

For series [6], the system named is Morganella morganii. Kind of series: In vitro minimum inhibitory concentration for Morganella morganii ATCC 8019. Format: functional. A digest of the protocol:
as §1

Series [7] concerns Klebsiella pneumoniae. Kind of series: In vitro minimum inhibitory concentration to inhibit Klebsiella pneumoniae ATCC 10031. Format: functional. The gist of the method: as §1
The test system of series [8] is Escherichia coli. The series can be described thus: In vitro minimum inhibitory concentration for Escherichia coli ATCC 10799. The series is classed as functional. A digest of the protocol:
as §1

The subject of series [9] is Enterobacter cloacae. The series can be described thus: In vitro minimum inhibitory concentration for Enterobacter cloacae ATCC 23355. The series is classed as functional.
Series [10] has as its system Bacillus cereus. The series can be described thus: In vitro minimum inhibitory concentration for Bacillus cereus ATCC 11778. Format: functional. The gist of the method:
as §1

Series [11] relates to Proteus vulgaris. The series can be described thus: In vitro minimum inhibitory concentration for Proteus vulgaris ATCC 8427. The series is classed as functional. A digest of the protocol: as §1
Series [12] relates to Enterococcus faecalis. Kind of series: In vitro minimum inhibitory concentration for Streptococcus faecalis ATCC 10541. Format: functional. The gist of the method:
as §1

On to `C[C@H]1[C@@H](O)CN1c1c(F)cc2c(=O)c(C(=O)O)cn(C3CC3)c2c1F`, for which the MIC in series [1] came to 0.015 µg/mL (≈ 0.0428 µM); in [2], 0.25 µg/mL (≈ 0.714 µM); in series [4], 0.25 µg/mL (≈ 0.714 µM); in series [5] it was 8 µg/mL (≈ 22.8 µM); in series [6], 0.5 µg/mL (≈ 1.43 µM); in series [7], 0.015 µg/mL (≈ 0.0428 µM). In addition, the MIC worked out at 0.5 µg/mL (≈ 1.43 µM) in series [8]; 0.25 µg/mL (≈ 0.714 µM) in [9]; 0.25 µg/mL (≈ 0.714 µM) in series [10]; 0.25 µg/mL (≈ 0.714 µM) in series [11]; 2 µg/mL (≈ 5.71 µM) in series [12]. The “Log k'” value in [3] stood at 0.462.
As for `CC1(C)[C@@H](N)CN1c1nc2c(cc1F)c(=O)c(C(=O)O)cn2C1CC1`, the MIC in series [1] is 0.06 µg/mL (≈ 0.173 µM); in [2] it was 0.12 µg/mL (≈ 0.346 µM); in [4], 0.12 µg/mL (≈ 0.346 µM); in series [5], 2 µg/mL (≈ 5.77 µM); in series [6] it was 0.25 µg/mL (≈ 0.722 µM); in series [7], 0.06 µg/mL (≈ 0.173 µM). Also, the MIC in series [8] was determined as 0.25 µg/mL (≈ 0.722 µM); in series [9] it was 0.12 µg/mL (≈ 0.346 µM); in [10], 0.06 µg/mL (≈ 0.173 µM); in [11], 0.5 µg/mL (≈ 1.44 µM); in series [12], 2 µg/mL (≈ 5.77 µM). Further, the “Log k'” value in series [3] is -0.0223.
As to `CC[C@H]1[C@@H](O)CN1c1cc2c(cc1F)c(=O)c(C(=O)O)cn2C1CC1`, the MIC in [1] came out at 0.06 µg/mL (≈ 0.173 µM); in [2], 1 µg/mL (≈ 2.89 µM); in series [4], 0.5 µg/mL (≈ 1.44 µM); in [5], 8 µg/mL (≈ 23.1 µM); in series [6], 1 µg/mL (≈ 2.89 µM); in series [7], 0.5 µg/mL (≈ 1.44 µM). Further, the MIC was determined as 2 µg/mL (≈ 5.77 µM) in series [8]; 0.5 µg/mL (≈ 1.44 µM) in series [9]; 1 µg/mL (≈ 2.89 µM) in [10]; 0.5 µg/mL (≈ 1.44 µM) in series [11]; 8 µg/mL (≈ 23.1 µM) in series [12]. Moreover, the “Log k'” value in series [3] came out at 0.529.
On to `C[C@@H]1[C@@H](O)CN1c1cc2c(cc1F)c(=O)c(C(=O)O)cn2C1CC1`, for which the MIC is 0.015 µg/mL (≈ 0.0451 µM) in [1]; 0.12 µg/mL (≈ 0.361 µM) in [2]; 0.06 µg/mL (≈ 0.181 µM) in series [4]; 2 µg/mL (≈ 6.02 µM) in series [5]; 0.25 µg/mL (≈ 0.752 µM) in [6]; 0.015 µg/mL (≈ 0.0451 µM) in [7]. For the same compound, the MIC in series [8] was 0.25 µg/mL (≈ 0.752 µM); in [9] it was 0.12 µg/mL (≈ 0.361 µM); in [10], 0.06 µg/mL (≈ 0.181 µM); in series [11] it was 0.06 µg/mL (≈ 0.181 µM); in series [12], 2 µg/mL (≈ 6.02 µM). Moreover, the “Log k'” value in series [3] was found to be 0.407.
As for `CCn1cc(C(=O)O)c(=O)c2cc(F)c(N3C[C@@H](N)[C@@H]3C)cc21`, the MIC was determined as 0.12 µg/mL (≈ 0.376 µM) in series [1]; 1 µg/mL (≈ 3.13 µM) in [2]; 0.25 µg/mL (≈ 0.783 µM) in series [4]; 2 µg/mL (≈ 6.26 µM) in series [5]; 0.25 µg/mL (≈ 0.783 µM) in series [6]; 0.06 µg/mL (≈ 0.188 µM) in series [7]. Moreover, the MIC in [8] stood at 0.25 µg/mL (≈ 0.783 µM); in [9] it was 0.12 µg/mL (≈ 0.376 µM); in series [10] it was 1 µg/mL (≈ 3.13 µM); in series [11] it was 1 µg/mL (≈ 3.13 µM); in [12], 2 µg/mL (≈ 6.26 µM). For the same compound, the “Log k'” value in series [3] is -0.0915.
`C[C@H]1[C@H](N)CN1c1c(F)cc2c(=O)c(C(=O)O)cn(C(C)(C)C)c2c1F`: the MIC stood at 0.06 µg/mL (≈ 0.164 µM) in series [1]; 0.25 µg/mL (≈ 0.684 µM) in [2]; 0.25 µg/mL (≈ 0.684 µM) in series [4]; 2 µg/mL (≈ 5.47 µM) in series [5]; 0.25 µg/mL (≈ 0.684 µM) in series [6]; 0.06 µg/mL (≈ 0.164 µM) in series [7]. The MIC in series [8] was determined as 0.25 µg/mL (≈ 0.684 µM); in series [9], 0.25 µg/mL (≈ 0.684 µM); in [10], 0.25 µg/mL (≈ 0.684 µM); in series [11] it was 0.25 µg/mL (≈ 0.684 µM); in [12], 0.5 µg/mL (≈ 1.37 µM). Also, the “Log k'” value in series [3] was 0.262.
In the case of `C[C@H]1[C@@H](O)CN1c1cc2c(cc1F)c(=O)c(C(=O)O)cn2C1CC1`, the MIC in series [1] is 0.015 µg/mL (≈ 0.0451 µM); in series [2] it was 0.25 µg/mL (≈ 0.752 µM); in [4] it was 0.25 µg/mL (≈ 0.752 µM); in series [5], 4 µg/mL (≈ 12 µM); in series [6], 0.5 µg/mL (≈ 1.5 µM); in series [7] it was 0.25 µg/mL (≈ 0.752 µM). The MIC in series [8] came to 0.5 µg/mL (≈ 1.5 µM); in series [9] it was 0.25 µg/mL (≈ 0.752 µM); in series [10], 0.25 µg/mL (≈ 0.752 µM); in series [11], 0.25 µg/mL (≈ 0.752 µM); in series [12], 2 µg/mL (≈ 6.02 µM). The “Log k'” value in series [3] was 0.3299.
`C[C@H]1N(c2cc3c(cc2F)c(=O)c(C(=O)O)cn3C2CC2)C[C@]1(C)O`: the MIC in series [1] was determined as 0.03 µg/mL (≈ 0.0866 µM); in [2] it was 0.25 µg/mL (≈ 0.722 µM); in [4], 0.12 µg/mL (≈ 0.346 µM); in series [5], 2 µg/mL (≈ 5.77 µM); in series [6], 0.5 µg/mL (≈ 1.44 µM); in [7] it was 0.12 µg/mL (≈ 0.346 µM). The minimal inhibitory concentration (MIC) in series [8] came out at 0.25 µg/mL (≈ 0.722 µM); in series [9], 0.25 µg/mL (≈ 0.722 µM); in series [10] it was 0.12 µg/mL (≈ 0.346 µM); in [11] it was 0.25 µg/mL (≈ 0.722 µM); in series [12], 2 µg/mL (≈ 5.77 µM). Also, in series [3], the “Log k'” value came to 0.599.
As to `C[C@@H]1[C@@H](O)CN1c1c(F)cc2c(=O)c(C(=O)O)cn(C3CC3)c2c1F`, the MIC in series [1] was 0.015 µg/mL (≈ 0.0428 µM); in [2] it was 0.12 µg/mL (≈ 0.343 µM); in [4], 0.06 µg/mL (≈ 0.171 µM); in [5], 2 µg/mL (≈ 5.71 µM); in [6], 0.25 µg/mL (≈ 0.714 µM); in [7] it was 0.015 µg/mL (≈ 0.0428 µM). Besides, the MIC in [8] came to 0.25 µg/mL (≈ 0.714 µM); in [9], 0.12 µg/mL (≈ 0.343 µM); in series [10] it was 0.06 µg/mL (≈ 0.171 µM); in series [11], 0.12 µg/mL (≈ 0.343 µM); in series [12], 1 µg/mL (≈ 2.85 µM). Moreover, the “Log k'” value in [3] is reported as 0.518.

A word on the MIC: it is the least concentration at which growth counts as inhibited.
